Results on 32 molecules are retold here after ChEMBL document CHEMBL4325839, “Design, synthesis and biological evaluations of quaternization harman analogues as potential antibacterial agents” (Eur J Med Chem, 2018).

A word on the MIC: it is the lowest concentration that inhibits growth of the organism. Lower therefore signals inhibition by little substance.

Type in all cases: functional
One test has as its system Bacillus cereus. Put plainly: Antibacterial activity against Bacillus cereus CGMCC 1.1846 after 12 to 14 hrs by double dilution method.
Test [1] relates to Staphylococcus aureus. Put plainly: Antibacterial activity against methicillin-resistant Staphylococcus aureus ATCC 43300 after 12 to 14 hrs by double dilution method. Summed up:
(§1)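 Broth double-dilution MIC per NCCLS. Bacteria at 1×10^6 CFU/mL in Luria-Bertani medium. Compounds dissolved in DMSO as stock, then diluted in medium to 200, 100, 50, 25, 12.5, 6.25 and 3.125 nmol/mL (DMSO <0.5%); some also tested at 256–1 µg/mL. Incubated at 37 °C for 12–14 h. MIC read as lowest concentration giving visible growth inhibition.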

The subject of test [2] is Staphylococcus aureus. Put plainly: Antibacterial activity against Staphylococcus aureus CGMCC 1.8721 after 12 to 14 hrs by double dilution method.
Another test deals with Bacillus subtilis. Description: Antibacterial activity against Bacillus subtilis 769 after 12 to 14 hrs by double dilution method.
Another test relates to Ralstonia solanacearum. Put plainly: Antibacterial activity against Ralstonia solanacearum CGMCC 1.12711 measured after 12 to 14 hrs by double dilution method. Summed up:
as §1

The test system of a further test is Escherichia coli. Description: Antibacterial activity against Escherichia coli CGMCC 1.1636 after 12 to 14 hrs by double dilution method.

Values after ≈ are worked out from the molar mass of the structure shown. Where only a bound is given, the exact number is not on record here.

On to `Cc1ccc(C[n+]2ccc3c([nH]c4ccccc43)c2-c2ccccn2)cc1`, for which the MIC was 100 µM against Bacillus cereus; 50 µM in the test with Staphylococcus aureus [1]; 25 µM in the test on Staphylococcus aureus [2]; 100 µM in the test with Bacillus subtilis; 50 µM against Ralstonia solanacearum; greater than 200 µM in the test on Escherichia coli.
As to `c1ccc(C[n+]2ccc3c([nH]c4ccccc43)c2-c2ccc3c(c2)OCO3)cc1`, the minimal inhibitory concentration (MIC) with Bacillus cereus was 100 µM; against Staphylococcus aureus [1] it was 100 µM; against Staphylococcus aureus [2], 100 µM; with Bacillus subtilis, 50 µM; against Ralstonia solanacearum it was 100 µM; in the test with Escherichia coli, greater than 200 µM.
Take `COc1ccc2[nH]c3c(-c4ccccn4)[n+](Cc4ccccc4)ccc3c2c1`: the MIC with Bacillus cereus, with Staphylococcus aureus [1], against Staphylococcus aureus [2], against Bacillus subtilis, against Ralstonia solanacearum and against Escherichia coli was greater than 200 µM throughout.
On to `c1ccc2c(c1)[nH]c1c(-c3ccc4c(c3)OCO4)nccc12`, for which the minimum inhibitory concentration (MIC) with Bacillus cereus, against Staphylococcus aureus [1], against Staphylococcus aureus [2], in the test with Bacillus subtilis, against Ralstonia solanacearum and in the test with Escherichia coli was greater than 200 µM throughout.
With `CO/N=C(\C(=O)N[C@@H]1C(=O)N2C(C(=O)O)=C(COC(C)=O)CS[C@H]12)c1csc(N)n1` [CEFOTAXIME SODIUM], the minimum inhibitory concentration (MIC) against Bacillus cereus is 25 µM; against Staphylococcus aureus [1], 25 µM; against Staphylococcus aureus [2], 1.56 µM; against Bacillus subtilis, 3.12 µM; against Ralstonia solanacearum, 3.12 µM; in the test on Escherichia coli, 1.56 µM.
For `Cc1ccc(C[n+]2ccc3c([nH]c4ccccc43)c2-c2ccco2)cc1`, the minimum inhibitory concentration (MIC) with Bacillus cereus was found to be 100 µM; with Staphylococcus aureus [1], 50 µM; in the test on Staphylococcus aureus [2], 50 µM; with Bacillus subtilis, 25 µM; in the test on Ralstonia solanacearum it was 25 µM; with Escherichia coli it was 100 µM.
As to `COC(=O)c1ccc(-c2c3[nH]c4ccccc4c3cc[n+]2Cc2ccc(C(F)(F)F)cc2)cc1`, the MIC against Bacillus cereus amounted to 100 µM; with Staphylococcus aureus [1], 50 µM; in the test on Staphylococcus aureus [2], 50 µM; in the test on Bacillus subtilis, 50 µM; in the test with Ralstonia solanacearum it was 50 µM; against Escherichia coli it was 200 µM.
For the molecule `COC(=O)c1ccc(-c2nccc3c2[nH]c2ccccc23)cc1`, the minimum inhibitory concentration (MIC) in the test with Bacillus cereus, against Staphylococcus aureus [1], with Staphylococcus aureus [2], in the test on Bacillus subtilis, against Ralstonia solanacearum and against Escherichia coli was greater than 200 µM each time.
Turning to `COC(=O)c1ccc(-c2c3[nH]c4ccccc4c3cc[n+]2Cc2ccccc2)cc1`, the MIC against Bacillus cereus is 200 µM; in the test on Staphylococcus aureus [1] it was 200 µM; with Staphylococcus aureus [2], 100 µM; against Bacillus subtilis, 100 µM; in the test with Ralstonia solanacearum, 100 µM; with Escherichia coli it was greater than 200 µM.
For `COC(=O)c1ccc(-c2c3[nH]c4ccc(OC)cc4c3cc[n+]2Cc2ccc(F)cc2F)cc1`, the MIC was 200 µM against Bacillus cereus; greater than 200 µM in the test on Staphylococcus aureus [1]; 100 µM in the test on Staphylococcus aureus [2]; 100 µM against Bacillus subtilis; 100 µM in the test with Ralstonia solanacearum.
Consider `COc1ccc2[nH]c3c(-c4ccccn4)[n+](Cc4ccc(C)cc4)ccc3c2c1`, for which the MIC against Bacillus cereus is 200 µM; in the test on Staphylococcus aureus [1], 100 µM; against Staphylococcus aureus [2], 100 µM; against Bacillus subtilis it was 100 µM; with Ralstonia solanacearum, 100 µM; in the test with Escherichia coli, greater than 200 µM.
Take `FC(F)(F)c1ccc(C[n+]2ccc3c([nH]c4ccccc43)c2-c2ccccn2)cc1`: the MIC with Bacillus cereus is 100 µM; in the test with Staphylococcus aureus [1], 50 µM; against Staphylococcus aureus [2], 25 µM; in the test on Bacillus subtilis it was 50 µM; in the test on Ralstonia solanacearum, 50 µM; in the test with Escherichia coli, greater than 200 µM.
With `COC(=O)c1ccc(-c2c3[nH]c4ccc(OC)cc4c3cc[n+]2Cc2ccc(C)cc2)cc1`, the minimal inhibitory concentration (MIC) against Bacillus cereus was 50 µM; against Staphylococcus aureus [1], 100 µM; in the test on Staphylococcus aureus [2], 50 µM; against Bacillus subtilis, 50 µM; in the test on Ralstonia solanacearum, 50 µM; against Escherichia coli, greater than 200 µM.
Consider `COc1ccc2[nH]c3c(-c4ccco4)nccc3c2c1`, for which the MIC in the test with Bacillus cereus, against Staphylococcus aureus [1], against Staphylococcus aureus [2], in the test on Bacillus subtilis, in the test with Ralstonia solanacearum and in the test with Escherichia coli was greater than 200 µM throughout.
Turning to `c1coc(-c2nccc3c2[nH]c2ccccc23)c1`, the MIC in the test on Bacillus cereus, against Staphylococcus aureus [1], in the test with Staphylococcus aureus [2], with Bacillus subtilis, with Ralstonia solanacearum and in the test on Escherichia coli was greater than 200 µM throughout.
Take `COc1ccc2[nH]c3c(-c4ccco4)[n+](Cc4ccccc4)ccc3c2c1`: the MIC was 200 µM in the test with Bacillus cereus; 100 µM in the test with Staphylococcus aureus [1]; 100 µM in the test on Staphylococcus aureus [2]; 50 µM against Bacillus subtilis; 100 µM against Ralstonia solanacearum; greater than 200 µM in the test with Escherichia coli.
Consider `COC(=O)c1ccc(-c2c3[nH]c4ccc(OC)cc4c3cc[n+]2Cc2ccc(F)cc2)cc1`, for which the minimal inhibitory concentration (MIC) came out at 200 µM against Bacillus cereus; 200 µM in the test with Staphylococcus aureus [1]; 100 µM in the test with Staphylococcus aureus [2]; 75 µM against Bacillus subtilis; 150 µM in the test on Ralstonia solanacearum.
Take `C[C@@H]1O[C@@H]1P(=O)(O)O` [PHOSPHOMYCIN DISODIUM]: the MIC against Bacillus cereus is 25 µM; against Staphylococcus aureus [1], 50 µM; against Staphylococcus aureus [2] it was 100 µM; against Bacillus subtilis, 12.5 µM; in the test on Ralstonia solanacearum, 50 µM; against Escherichia coli, 6.25 µM.
On to `COC(=O)c1ccc(-c2c3[nH]c4ccc(OC)cc4c3cc[n+]2Cc2ccc([N+](=O)[O-])cc2)cc1`, for which the MIC against Bacillus cereus was found to be 200 µM; against Staphylococcus aureus [1], 200 µM; with Staphylococcus aureus [2] it was 100 µM; against Bacillus subtilis, 200 µM; in the test on Ralstonia solanacearum it was 100 µM.
With `COc1ccc2[nH]c3c(-c4ccc5c(c4)OCO5)[n+](Cc4ccccc4)ccc3c2c1`, the minimum inhibitory concentration (MIC) with Bacillus cereus was 200 µM; in the test on Staphylococcus aureus [1], 50 µM; in the test with Staphylococcus aureus [2] it was 100 µM; with Bacillus subtilis, 50 µM; with Ralstonia solanacearum, 50 µM; in the test on Escherichia coli it was greater than 200 µM.
Regarding `COC(=O)c1ccc(-c2c3[nH]c4ccc(OC)cc4c3cc[n+]2Cc2ccccc2)cc1`, the minimal inhibitory concentration (MIC) in the test with Bacillus cereus is 200 µM; in the test on Staphylococcus aureus [1], 200 µM; with Staphylococcus aureus [2] it was 100 µM; in the test with Bacillus subtilis, 100 µM; with Ralstonia solanacearum it was 100 µM; in the test on Escherichia coli it was greater than 200 µM.
Regarding `Cc1ccc(C[n+]2ccc3c([nH]c4ccccc43)c2-c2ccc3c(c2)OCO3)cc1`, the MIC in the test with Bacillus cereus is 100 µM; in the test on Staphylococcus aureus [1] it was 50 µM; with Staphylococcus aureus [2], 50 µM; against Bacillus subtilis it was 25 µM; with Ralstonia solanacearum, 50 µM; against Escherichia coli, greater than 200 µM.
On to `COc1ccc2[nH]c3c(-c4ccccn4)nccc3c2c1`, for which the MIC against Bacillus cereus, in the test on Staphylococcus aureus [1], in the test on Staphylococcus aureus [2], in the test on Bacillus subtilis, in the test with Ralstonia solanacearum and against Escherichia coli was greater than 200 µM each time.
Take `c1ccc(C[n+]2ccc3c([nH]c4ccccc43)c2-c2ccco2)cc1`: the MIC was greater than 200 µM in the test with Bacillus cereus; 100 µM in the test on Staphylococcus aureus [1]; 100 µM in the test on Staphylococcus aureus [2]; 100 µM in the test on Bacillus subtilis; 100 µM against Ralstonia solanacearum; greater than 200 µM against Escherichia coli.
On to `COC(=O)c1ccc(-c2nccc3c2[nH]c2ccc(OC)cc23)cc1`, for which the minimal inhibitory concentration (MIC) against Bacillus cereus, in the test with Staphylococcus aureus [1], against Staphylococcus aureus [2], against Bacillus subtilis, against Ralstonia solanacearum and against Escherichia coli was greater than 200 µM in each case.
As to `COC(=O)c1ccc(-c2c3[nH]c4ccc(OC)cc4c3cc[n+]2Cc2ccccc2F)cc1`, the minimal inhibitory concentration (MIC) in the test with Bacillus cereus came out at 200 µM; against Staphylococcus aureus [1], 200 µM; with Staphylococcus aureus [2], 200 µM; with Bacillus subtilis it was 100 µM; in the test with Ralstonia solanacearum, 150 µM.
As to `COC(=O)c1ccc(-c2c3[nH]c4ccc(OC)cc4c3cc[n+]2Cc2ccccc2Br)cc1`, the minimal inhibitory concentration (MIC) in the test with Bacillus cereus was 100 µM; in the test with Staphylococcus aureus [1], 75 µM; in the test on Staphylococcus aureus [2], 75 µM; in the test with Bacillus subtilis it was 50 µM; against Ralstonia solanacearum, 50 µM.
For `COc1ccc2[nH]c3c(-c4ccc5c(c4)OCO5)nccc3c2c1`, the MIC against Bacillus cereus is greater than 200 µM; in the test on Staphylococcus aureus [1], 200 µM (≈ 63.7 µg/mL); against Staphylococcus aureus [2], 200 µM (≈ 63.7 µg/mL); with Bacillus subtilis, greater than 200 µM; in the test with Ralstonia solanacearum, greater than 200 µM; against Escherichia coli it was greater than 200 µM.
For the molecule `COC(=O)c1ccc(-c2c3[nH]c4ccc(OC)cc4c3cc[n+]2Cc2cccc(F)c2)cc1`, the minimum inhibitory concentration (MIC) in the test with Bacillus cereus is 200 µM; against Staphylococcus aureus [1], 200 µM; against Staphylococcus aureus [2] it was 200 µM; against Bacillus subtilis it was 75 µM; with Ralstonia solanacearum it was 150 µM.
As to `COc1ccc2[nH]c3c(-c4ccco4)[n+](Cc4ccc(C)cc4)ccc3c2c1`, the MIC in the test on Bacillus cereus was found to be 100 µM; in the test on Staphylococcus aureus [1], 50 µM; against Staphylococcus aureus [2], 50 µM; in the test on Bacillus subtilis it was 25 µM; against Ralstonia solanacearum it was 25 µM; with Escherichia coli it was 100 µM.
Take `COC(=O)c1ccc(-c2c3[nH]c4ccc(OC)cc4c3cc[n+]2Cc2cccc(Br)c2)cc1`: the minimum inhibitory concentration (MIC) amounted to 75 µM against Bacillus cereus; 50 µM against Staphylococcus aureus [1]; 50 µM in the test on Staphylococcus aureus [2]; 25 µM against Bacillus subtilis; 25 µM against Ralstonia solanacearum.
Take `COC(=O)c1ccc(-c2c3[nH]c4ccc(OC)cc4c3cc[n+]2Cc2ccc(Cl)cc2)cc1`: the MIC against Bacillus cereus worked out at 50 µM; in the test on Staphylococcus aureus [1] it was 100 µM; against Staphylococcus aureus [2], 50 µM; against Bacillus subtilis, 50 µM; with Ralstonia solanacearum, 37.5 µM.
